Screening data deposited in PubChem BioAssay by several laboratories.
HSV replic up: increases HSV replication in cells; HSV replication augmentation in cells, fold increase; maximum fold increase; 220,000 compounds, 0.005% hits; in the data active means maximum fold increase above about 1.5; inconclusive means no clear call, values can overlap the other calls; tested in PC3 cells
STAT1 inh: inhibitors of IFN-gamma induced STAT1 signaling; NIH 3T3 STAT1-luciferase reporter, luminescence; inhibition, % at 5.5 µM; 200,000 compounds, 0.35% hits; AID 920;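 active means inhibition above a set limit, the mean inhibition across all tested compounds plus 3 SD, cut at about 34% in these data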;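 further: 0% = IFN-gamma with DMSO and 100% = IFN-gamma with 300 µM nifuroxazide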
STAT1 activator: STAT1 signaling activation. NIH 3T3 STAT1-luciferase reporter, IFN-gamma, luminescence; 100% = IFN-gamma alone, no compound. activation (% of control), % at 5.5 µM. 200,000 compounds, 2.6% hits. AID 932;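 active means activation above the screen-wide mean activation plus 3 SD, cut at about 130% in these data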;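 further: raw ratio to IFN-gamma control signal so 100% means no change and 0% no light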
Cl transport mod: modulates chloride dependent transport by human KCC2 | Q9H2X9 | KCC2 cells, thallium flux FluoZin-2 fluorescence | B-score of Tl+ flux slope (higher = more flux/activation; lower = inhibition) at 10 µM | 190,000 compounds, 2.2% hits;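 active means thallium flux slope and its plate-corrected score both differing from the plate sample mean at a set confidence after two filtering rounds, in either direction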;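 further: slope of fluorescence scaled to starting intensity during 10 to 20 s after thallium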
Target sequence (Q9H2X9 whole entry, looked up): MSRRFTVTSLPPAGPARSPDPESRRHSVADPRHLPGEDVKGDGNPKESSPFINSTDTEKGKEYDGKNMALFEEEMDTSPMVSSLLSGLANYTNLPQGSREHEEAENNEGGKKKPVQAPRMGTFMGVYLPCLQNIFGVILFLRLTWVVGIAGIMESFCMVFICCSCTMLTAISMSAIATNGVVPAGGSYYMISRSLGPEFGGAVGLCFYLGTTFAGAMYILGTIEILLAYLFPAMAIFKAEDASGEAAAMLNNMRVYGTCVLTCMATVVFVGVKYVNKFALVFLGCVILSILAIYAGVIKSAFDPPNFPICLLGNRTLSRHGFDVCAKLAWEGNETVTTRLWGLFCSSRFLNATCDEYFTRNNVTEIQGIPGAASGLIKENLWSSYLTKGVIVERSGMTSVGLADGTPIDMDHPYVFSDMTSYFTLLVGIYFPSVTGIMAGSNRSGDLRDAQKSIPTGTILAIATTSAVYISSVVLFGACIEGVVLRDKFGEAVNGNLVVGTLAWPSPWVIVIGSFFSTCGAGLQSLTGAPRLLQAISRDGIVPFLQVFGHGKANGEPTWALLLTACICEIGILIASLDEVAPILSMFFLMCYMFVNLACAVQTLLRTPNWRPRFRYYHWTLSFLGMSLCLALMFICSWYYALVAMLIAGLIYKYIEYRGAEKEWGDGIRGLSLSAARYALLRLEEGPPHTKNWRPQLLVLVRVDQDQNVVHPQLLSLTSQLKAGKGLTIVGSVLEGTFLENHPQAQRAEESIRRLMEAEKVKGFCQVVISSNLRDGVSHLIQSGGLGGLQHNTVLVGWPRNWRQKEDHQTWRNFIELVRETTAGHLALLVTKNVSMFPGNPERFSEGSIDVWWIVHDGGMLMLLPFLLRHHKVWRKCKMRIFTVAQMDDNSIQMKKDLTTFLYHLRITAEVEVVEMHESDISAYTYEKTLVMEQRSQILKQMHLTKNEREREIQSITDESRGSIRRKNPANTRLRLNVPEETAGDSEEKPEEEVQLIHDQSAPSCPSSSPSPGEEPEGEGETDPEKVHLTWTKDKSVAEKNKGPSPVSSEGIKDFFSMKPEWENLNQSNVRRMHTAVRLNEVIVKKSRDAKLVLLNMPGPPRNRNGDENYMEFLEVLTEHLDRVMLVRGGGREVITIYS
STAT3 inh: reduces IL-6 driven STAT3 reporter signal. AID 862. 190,000 compounds, 0.89% hits. U3A cells, IL-6 STAT3-luciferase reporter, luminescence; host cell line lacks STAT1. inhibition, % at 5.5 µM;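 active means inhibition above the mean inhibition across all screened compounds plus 3 SD, cut at about 44% in these data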;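 further: 0% = DMSO only wells and 100% = 100 µM nifuroxazide control wells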
STAT3 activator: STAT3 signaling activation | 190,000 compounds, 0.91% hits | activation (% of control), % at 5.6 µM | U3A cells, IL-6 STAT3-luciferase reporter, luminescence; 100% = signal with IL-6 EC80 alone | AID 871;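 active means activation above the screen-wide mean of compound activation plus 3 SD, cut at about 130% in these data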;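 further: 0% = background luminescence of wells with medium and substrate only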
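Material: STAT1-lacking human U3A cells, STAT3 luciferase reporter | Benchmarks: IL-6-only wells as 100% reference | Probe or stimulus: IL-6 (33 ng/mL) | Timing: Compound 1 h, then IL-6 6 h at 37 °C | Detection: Luminescence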
The depositor's hits bear a star. Shown are actives, neighbours in structure and some others; about 5.5% of the full set was active somewhere.

CCc1ccc(NC(=O)c2cnc3n(c2=O)CCS3)cc1 was read as HSV replic up inactive, STAT1 inh -34, STAT1 activator 131*, Cl transport mod -2.3, STAT3 inh -17 and STAT3 activator 118.
O=C1/C(=C/Nc2ccc3c(c2)OCO3)CCc2ccccc21 was read as HSV replic up inactive, STAT1 inh 59*, STAT1 activator 46, Cl transport mod -2.1, STAT3 inh 93* and STAT3 activator 21.
`S=c1nc(-c2ccccc2)n(Cc2ccco2)c2c1CCCC2` gave HSV replic up inactive, STAT1 inh -2, STAT1 activator 102, Cl transport mod 15*, STAT3 inh 6 and STAT3 activator 96.
`CCCCN(C)C(=O)c1nc2ccccn2c1CN1CCN(C/C=C/c2ccccc2)CC1` gave HSV replic up inactive, STAT1 inh -5, STAT1 activator 102, Cl transport mod -0.64, STAT3 inh 3 and STAT3 activator 102.
`Cc1scc(C(=O)N/N=C/c2ccc(OC(C)C)cc2)c1C` gave HSV replic up inactive, STAT1 inh -7, STAT1 activator 106, Cl transport mod 0.049, STAT3 inh -2 and STAT3 activator 107.
Screening CCOc1ccc(S(=O)(=O)Nc2ccc3c(c2)OCO3)c2cccnc12 returned HSV replic up inactive, STAT1 inh 7, STAT1 activator 94, Cl transport mod 0.55, STAT3 inh 0 and STAT3 activator 104.
`O=C(CNC(=S)N(CCCN1CCOCC1)Cc1cccs1)N1CCCC1` gave HSV replic up inactive, STAT1 inh 3, STAT1 activator 96, Cl transport mod 0.19, STAT3 inh 27 and STAT3 activator 82.
Screening Cc1ccc(CNc2ccc3c(c2)ncn3C)cc1 returned HSV replic up inactive, STAT1 inh -42, STAT1 activator 139*, Cl transport mod -1.5, STAT3 inh -9 and STAT3 activator 112.
CN(C)c1ccc(NC(=O)CCCc2ccccc2)cc1 was read as HSV replic up inactive, STAT1 inh -42, STAT1 activator 138*, STAT3 inh -4 and STAT3 activator 107.
For CSc1sc(C(=O)O)c2c1C(=O)CC(C)(C)C2 the results were HSV replic up inactive.
For CCSc1nnc(NC(=O)c2ccccc2C)s1 the results were HSV replic up inactive, STAT1 inh -44, STAT1 activator 138*, Cl transport mod -0.16, STAT3 inh 6 and STAT3 activator 101.
`Cc1cccc(N2C(=O)C(Oc3ccc(Cl)cc3Cl)C2C=O)c1C` (stereo unspecified) gave HSV replic up inactive, STAT1 inh -10, STAT1 activator 109, Cl transport mod -3*, STAT3 inh -10 and STAT3 activator 106.
Screening O=C(/C(=C(\[O-])c1ccccc1)[n+]1ccc2ccccc2c1)c1ccc([N+](=O)[O-])cc1 returned HSV replic up inactive, STAT1 inh 11, STAT1 activator 90, Cl transport mod -0.42, STAT3 inh -16 and STAT3 activator 116.
Screening N#CC1=C(N)SC(N)=C(C#N)C1CCc1ccccc1 returned HSV replic up inactive, STAT1 inh 16, STAT1 activator 85, Cl transport mod -3.1*, STAT3 inh 17 and STAT3 activator 88.
Screening O=C(c1ccc2nc(N3CCOCC3)sc2c1)N1CCCC1 returned HSV replic up inactive, STAT1 inh -4, STAT1 activator 101, Cl transport mod 1.2, STAT3 inh -10 and STAT3 activator 108.
S=C(Nc1ccccc1Oc1ccccc1)Nc1cccc(Cl)c1Cl was read as HSV replic up inactive, STAT1 inh 7, STAT1 activator 93, Cl transport mod 31*, STAT3 inh 27 and STAT3 activator 79.
For COc1cc(/C=C2\C(=O)ON=C2c2ccccc2)cc(Cl)c1O the results were STAT1 inh -1, STAT1 activator 98, Cl transport mod -5.3*, STAT3 inh 10 and STAT3 activator 95.
For Oc1[nH]c2c(Cl)cc(Cl)cc2c1N=NC(=S)NCC1CCCO1 (stereo unspecified) the results were HSV replic up inactive, STAT1 inh -2, STAT1 activator 102, Cl transport mod 56*, STAT3 inh -1 and STAT3 activator 103.
COc1ccc(CN2CCOCCOCCN(Cc3ccc(OC)cc3)CCOCCOCC2)cc1 was read as HSV replic up inactive and Cl transport mod -1.1.
`Cn1c(SCc2ccc(C#N)cc2Cl)nc2ccccc21` gave HSV replic up inactive, STAT1 inh -50, STAT1 activator 145*, Cl transport mod -4, STAT3 inh 11 and STAT3 activator 91.
For O=C(Nc1ccc(Cl)cn1)c1ccc(COc2ccccc2Br)o1 the results were HSV replic up inactive, STAT1 inh -19, STAT1 activator 117, Cl transport mod -1.4, STAT3 inh -14 and STAT3 activator 115.
Screening CCOC(=O)c1ccc(N2C(=O)C3C(/C=C/c4ccccc4)OC4(C(=O)c5ccccc5C4=O)C3C2=O)cc1 (stereo unspecified) returned HSV replic up inactive, STAT1 inh 0, STAT1 activator 100, Cl transport mod -4.9, STAT3 inh -4 and STAT3 activator 101.
For O=C1OCCC1Sc1nc2ccccc2s1 (stereo unspecified) the results were HSV replic up inactive, STAT1 inh -5, STAT1 activator 106, Cl transport mod 0.092, STAT3 inh -2 and STAT3 activator 104.
For CCn1c(C(=O)OC)cc2c1ccn2-c1ccc(F)cc1 the results were HSV replic up inactive, STAT1 inh -48, STAT1 activator 144*, Cl transport mod 0.46, STAT3 inh 10 and STAT3 activator 95.
For O=C(Cn1cnc2ccccc2c1=O)Nc1ccc2c(c1)OCCO2 the results were HSV replic up inactive, STAT1 inh -33, STAT1 activator 130*, STAT3 inh 0 and STAT3 activator 107.
`COc1ccccc1/C=N/Nc1nncc2ccccc12` gave HSV replic up inactive, STAT1 inh -55, STAT1 activator 150*, Cl transport mod -1.3, STAT3 inh 3 and STAT3 activator 97.
Screening FC(F)(F)Oc1ccc(NC(=S)NCCCN2CCOCC2)cc1 returned HSV replic up inactive, STAT1 inh 1, STAT1 activator 100, STAT3 inh 9 and STAT3 activator 94.
Cc1ccc2nc(-c3ccc(NC(=O)COCC(=O)O)cc3)sc2c1 was read as HSV replic up inactive and Cl transport mod -0.97.
Screening S=C(N/N=C/c1ccc2ncccc2c1)Nc1cccnc1 returned HSV replic up inactive, STAT1 inh 39*, STAT1 activator 64, Cl transport mod -0.033, STAT3 inh 68* and STAT3 activator 44.
